Measurements taken from PMC10256642 (Clinical Pharmacokinetics, 2023).
Entries after “also recorded” stand apart in the source; their conditions may differ. Where two headings read alike, the source gives them in different places.

Key:
[1] = Immunogenicity: antidrug antibodies; type: in vivo, human; settings: 100 µg s.c. single dose; baseline, 7 and 28 days after treatment
Outline: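 Open-label single subcutaneous dose of test compound (100 µg, lower abdomen, fasted) in adults with normal or impaired renal function. Antidrug antibody titers were measured at baseline, 7 and 28 days post-dose, or at early discontinuation. Cross-reactivity to GLP-1 and glucagon was also recorded. Treatment-emergent incidence is treatment-induced plus treatment-boosted ADA. Analysed in all treated participants with ADA readings.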

[2] = cited from earlier work
[3] = type: in vivo, human; settings: 100 µg s.c. single dose
Outline: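 Adults aged 18–85 (BMI 17–40 kg/m2) were grouped by Cockcroft–Gault CrCl and given a single subcutaneous 100 µg dose of test compound. Fasting ran from ≥8 h before to 4 h after dosing, with no fluids 1 h before to 2 h after. Adverse events, vitals, ECG, telemetry and laboratory tests were monitored inpatient for 72 h, then outpatient at days 7±1 and 28±2. TEAEs were coded by MedDRA 21.0, counting each once at highest severity.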

[4] = 5–300 µg dose range; previously demonstrated, no reference given; cited from earlier work
[5] = in vitro studies; cited from earlier work
[6] = severe renally impaired and ESRD subjects; cited from earlier work

## CCCCCCCCCCCCCCCC(=O)N[C@@H](CCC(=O)NCCCC[C@H](NC(=O)[C@H](CC(=O)O)NC(=O)[C@H](CO)NC(=O)[C@@H](NC(=O)[C@H](Cc1ccccc1)NC(=O)[C@@H](NC(=O)CNC(=O)[C@H](CCC(N)=O)NC(=O)[C@H](CO)NC(=O)[C@@H](N)Cc1c[nH]cn1)[C@@H](C)O)[C@@H](C)O)C(=O)N[C@@H](CO)C(=O)N[C@@H](CCC(=O)O)C(=O)N[C@@H](Cc1ccc(O)cc1)C(=O)N[C@@H](CC(C)C)C(=O)N[C@@H](CC(=O)O)C(=O)N[C@@H](CO)C(=O)N[C@@H](CCC(=O)O)C(=O)N[C@@H](CCCNC(=N)N)C(=O)N[C@@H](C)C(=O)N[C@@H](CCCNC(=N)N)C(=O)N[C@@H](CC(=O)O)C(=O)N[C@@H](Cc1ccccc1)C(=O)N[C@H](C(=O)N[C@@H](C)C(=O)N[C@@H](Cc1c[nH]c2ccccc12)C(=O)N[C@@H](CC(C)C)C(=O)N[C@@H](CCC(=O)O)C(=O)N[C@@H](C)C(=O)NCC(=O)NCC(=O)O)C(C)C)C(=O)O [cotadutide]
[1]
  Antidrug antibody (ADA) results: No positive antidrug antibody results; also recorded: No confirmed positive ADA results
[2]; 32-day treatment with cotadutide 50–300 µg, T2D and stage 3 CKD with micro- and macroalbuminuria
  Urine albumin-to-creatinine ratio vs placebo: reduced urine albumin-to-creatinine ratio
[2]; once-daily cotadutide titrated to 50–300 µg for 32 days, moderate renal impairment and T2D, 1 of 21 participants
  Participants with a serious TEAE deemed related to cotadutide: 4.8%
[3]; 10 of 37 individuals
  Incidence of headache: 27.0%
[3]; 12 of 37 individuals
  Incidence of nausea: 32.4%
[3]; 13 of 37 individuals
  Incidence of vomiting: 35.1%
[3]; all groups
  Severity of TEAEs: mostly mild to moderate in severity
[3]; all patients, 22 of 37
  Incidence of TEAE: 59.5%
[3]; lower moderate renal impairment group, 8 of 11 patients
  Incidence of TEAE: 72.7%
[3]; normal renal function group
  Incidence of nausea: 38%
  Incidence of vomiting: 38%
[3]; renal impairment groups
  Incidence of nausea, range: 29–38%
  Incidence of vomiting, range: 18–50%
[3]; study period
  Deaths or other serious TEAEs: no deaths or other serious TEAEs
[3]; upper moderate renal impairment group, 3 of 7 patients
  Incidence of TEAE: 42.9%
[4]
  PK profile (dose and time dependence): linear and time-independent PK profile

## exenatide: GLP-1 receptor agonist exenatide (exendin-4)
[5]
  Primary cleavage sites (metabolized specifically in the kidney): after amino acids (AA)-21 and -22
[6]
  Tolerability and PK in severe renal impairment and ESRD: poor tolerability and significant changes in PK
